# Most compounds without a hit are left out; they make up all but 2.9% or so of the library.
# Runt-SMMHC FRET – inhibitors of human RUNX1 Runt domain binding to CBFb-SMMHC. Q01196+Q13951. Cerulean-Runt/Venus-CBFb-SMMHC FRET ratio 530/480, 1 h. inhibition, % at 20 µM. hit rate 0.74% among 220,000;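 active = mean inhibition across duplicate retests at 20 µM reaching about 50%, limit read from the data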;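 note: 0% = DMSO wells and 100% = wells with excess untagged CBFb-SMMHC; inhibitors lower the FRET ratio by blocking Runt binding to CBFb-SMMHC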
# RanGTP-Impb inh – disruptors of Ran-importin-beta complex formation – biochemical, FRET, CFP-Ran, YFP-importin-beta, homogeneous, primary screen; hit rate 1.1% among 300,000; inhibition, % (no concentration beside the values); cell-free CFP-Ran/YFP-importin-beta FRET ratio;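 active = more than half of the replicate wells show a fall in the fluorescence ratio signal beyond about 16%, limit read from the data, passing the limit was not always enough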;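 note: 0% = DMSO wells and 100% = Ran loaded with GDP instead of GTP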
# RBBP9 inhibitor – blocks human serine hydrolase RBBP9; O75884; recombinant RBBP9, FP-Rh probe fluorescence polarization; inhibition, % at 7.94 µM; hit rate 0.2% among 220,000;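 active = inhibition above the campaign mean of all tested compounds plus 3 SD, cut at about 14% in these data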;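 note: plate controls were DMSO wells with RBBP9 for no effect and wells lacking RBBP9 protein for full effect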
# Target sequence (O75884 whole entry, looked up): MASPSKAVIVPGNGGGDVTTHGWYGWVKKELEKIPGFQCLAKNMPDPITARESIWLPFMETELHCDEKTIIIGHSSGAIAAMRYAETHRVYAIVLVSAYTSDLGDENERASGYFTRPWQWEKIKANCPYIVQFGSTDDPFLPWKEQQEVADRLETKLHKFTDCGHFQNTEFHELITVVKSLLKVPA
#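 Measured by: FP readout at 525/598 nm; material: recombinant human RBBP9; also added: Serine-hydrolase probe FP-Rh, 375 nM pre-mixing; medium: Tris buffer pH 8.0, NaCl, Pluronic; replication: one well per compound; doses: one concentration, 7.94 µM nominal, 0.794% DMSO; timing: preincubation 30 min plus labeling 45 min at 25 °C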
# Hck-Nef inh – inhibitors of human Hck kinase activated by Nef. P08631. Recombinant Hck-YEEI plus Nef, Z-Lyte FRET kinase assay. inhibition, % at 20 µM. hit rate 0.68% among 220,000. AID 463187;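 active = Hck-Nef kinase inhibition above about 50%, limit read from the data; inactive = inhibition below that limit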;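 note: 0% = DMSO with Hck plus Nef and 100% = Hck alone without Nef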
# Runt-CBFb FRET – blocks binding of human RUNX1 Runt domain to CBFb; inhibition, % at 20 µM; Q01196+Q13951; hit rate 0.46% among 220,000; Cerulean-Runt/Venus-CBFb FRET ratio 530/480, 1 h; AID 1496;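 active = inhibition over about 50% at 20 µM in the single-dose screen, limit read from the data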;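 note: 0% = DMSO wells and 100% = excess unlabeled CBFb competitor control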
#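 Measured by: fluorescence energy transfer, 422 nm excitation, 530/480 nm emission; test system: Cerulean-tagged RUNX1 Runt domain (FRET donor) fusion protein; buffer or medium: Tris pH 7.5 buffer with BSA; compound: one dose, 20 µM compound, 1% DMSO; times: two 1 h room-temperature incubations shielded from light; benchmarks: unlabeled CBFb 5 µM, positive control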
# PfM18AAP inh – blocks P. falciparum M18 aspartyl aminopeptidase. hit rate 1.2% among 290,000. AID 1822. recombinant PfM18AAP, H-Glu-NHMec fluorogenic cleavage. inhibition, % at 7.35 µM;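 active = inhibition above the campaign mean inhibition over all tested compounds plus 3 SD, cut at about 28% in these data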;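 note: 0% = plate median of test compound wells and 100% = 2 mM ZnCl2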
# Hck Nef conf – confirmation of Hck-Nef kinase inhibitors. shares compounds with Hck-Nef inh. Recombinant Hck-YEEI:Nef, Z-Lyte FRET kinase assay. calls only at 10 µM. hit rate 28% among 1,300. AID 463188;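 active = average inhibition of at least 50%, with Z-scores no higher than 3 in both the phospho-tyrosine peptide and fluorescence counterscreens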
# Active calls of the source: *; i = inactive; ? = inconclusive; . = no result given; + = active, no number.
SMILES,Runt-SMMHC FRET,RanGTP-Impb inh,RBBP9 inhibitor,Hck-Nef inh,Runt-CBFb FRET,PfM18AAP inh,Hck Nef conf
Cc1ccc(-n2cccc2/C=C2\C(=N)N3N=C(c4ccco4)SC3=NC2=O)cc1,-56,.,-12,70*,-21,7,+
Cc1cn(-c2cc(C(=O)Nc3ccc(C)c(NC(=O)C(=O)c4c[nH]c5ccccc45)c3)cc(C(F)(F)F)c2)cn1,-1,5,.,55*,-2,.,i
Cc1cccnc1NC(=S)NC(=O)c1oc2ccccc2c1C,.,1,.,.,.,6,.
CCN(CCO)c1nc(SC)nc2c1sc1nc(-c3ccco3)c3c(c12)CCC3,-131,2,-4,68*,-13,9,i
S=c1[nH]nc(-c2cc(-c3ccccc3)n[nH]2)n1/N=C/C=C/c1ccco1,11,0,-14,71*,26,16,i
Cc1[nH][nH]c(=O)c1C(c1c(C)[nH][nH]c1=O)c1cn(C)c2ccccc12,-12,.,-1,92*,-2,13,+
O=C(CCc1ccc(O)cc1)N/N=C/c1coc2ccccc2c1=O,3,2,-4,67*,0,15,+
COCC(C)OC(=O)/C(C#N)=C\c1coc2ccc(C)cc2c1=O (stereo unspecified),-66,.,0,98*,-43,4,+
O=C(O)CCC(=O)NNc1ncnc2ccccc12,-7,2,-4,52*,3,7,i
Nc1ncnc(Sc2ccccc2)c1[N+](=O)[O-],3,-5,-11,0,2,-3,.
CCOC(=O)/C(=N\O)C1=NC(C)(C)Cc2ccccc21,-6,0,-3,6,-3,-2,.
Nc1ncnc2oc(-c3ccco3)c(-c3ccco3)c12,1,-5,-2,71*,17,17,+
NC(=S)n1[nH]c(-c2ccc([N+](=O)[O-])cc2)c(N=Nc2cccc([N+](=O)[O-])c2)c1=O,-3,-4,-5,76*,1,9,+
CC(=O)N1CCN(c2nnnn2-c2ccccc2)CC1,-2,1,1,0,-1,6,.
C=CCn1cc(/C=C2/NC(=O)NC2=O)c2ccccc21,-8,-2,-2,61*,3,-11,i
Cc1ccccc1C(=O)Nc1nc2c(C)csc2c(=O)s1,16,-1,-1,78*,7,2,i
Cc1cccn2c(=O)c3cc(C(=O)NC4CCCCC4C)n(C)c3nc12 (stereo unspecified),.,2,.,.,.,-16,.
O=C(Nc1nc2c(Cl)cccc2s1)C1CC1,.,6,.,.,.,1,.
COc1ccc(NC(=O)Nc2nnc(-c3ccncc3)s2)cc1,1,4,-9,15,-3,-5,.
O=C(NC(Cc1ccccc1)C(=O)O)/C(=C\c1ccc(Cl)cc1)NC(=O)c1ccco1 (stereo unspecified),.,4,.,.,.,-1,.
Cn1c(O)c(N=NC(=O)CNC(=O)c2cccnc2)c2ccccc21,.,1,.,.,.,8,.
C=CCN1C(=O)c2ccc(C(=O)NCCc3ccc(F)cc3)cc2C1=O,.,2,.,.,.,0,.
O=C(NCCN1CCOCC1)c1cc2cc([N+](=O)[O-])ccc2s1,4,-2,-4,17,1,6,.
COc1ccc(Br)c(OC)c1C(=O)NC(=O)Nc1nc(C)cc(C)n1,0,2,3,-19,0,2,.
COc1ccc(C2C(C#N)=C(N)N(N(C)C)C3=C2C(=O)CC(C)(C)C3)cc1 (stereo unspecified),.,3,.,.,.,2,.
SMILES,Runt-SMMHC FRET,RanGTP-Impb inh,RBBP9 inhibitor,Hck-Nef inh,Runt-CBFb FRET,PfM18AAP inh,Hck Nef conf
NC(=S)N/N=C/c1coc2ccc(Cl)cc2c1=O,0,0,-7,66*,1,24,+
O=[N+]([O-])c1ccc(Oc2cccc3cccnc23)c([N+](=O)[O-])c1,-24,-13,-1,15,-1,7,.
Nc1c2c(=O)oc(-c3ccccc3)cc2nn1-c1ccccc1,6,6,-7,67*,0,-1,i
O=C1c2ccccc2NC(c2cccnc2)N1c1ccccc1F (stereo unspecified),6,0,-7,3,5,3,.
O=C(CN(Cc1ccccc1)C(=O)CCC(=O)Nc1nccs1)NCc1ccccc1,.,5,.,.,.,-4,.
CCOC(=O)c1cc(-c2ccccc2)n(CCC(=O)O)c1C,-3,-1,-4,-12,-1,2,.
O=C(Nn1cnnc1)c1ccc([N+](=O)[O-])cc1Cl,.,-3,.,.,.,.,.
CCOc1ccc(/C=C(\C(=O)O)c2ccc(S(=O)(=O)N3CCOCC3)s2)cc1OC,69*,104*,-9,-8,15,-7,.
COc1ccc(OC)c(CC(=O)N2CCc3cc(OC)c(OC)cc3C2)c1,.,?,.,.,.,-8,.
C#CCn1c(=NC(=O)c2sc3ccccc3c2Cl)sc2cc(S(N)(=O)=O)ccc21,-31,3,-10,62*,-18,-3,+
Cc1ccc2occ(C3N[C@H](C(=O)O)CS3)c(=O)c2c1 (stereo partly specified),2,3,-8,73*,2,24,i
CCc1cc2c(=O)c(-c3nc4ccccc4[nH]3)coc2c(CN2CCCCC2)c1O,3,-2,-6,16,-1,5,.
O=C(Nc1cccc(S(=O)(=O)NC2=NCCCCC2)c1)c1cc(-c2ccco2)nc2ccccc12,-12,-5,-15,93*,28,-22,+
COc1cc(/C=C2\SC(c3ccccc3)=NC2=O)cc(Cl)c1O,69*,3,3,50*,44,18,+
CC(=O)Nc1sc(N/N=C\c2ccc(O)cc2)nc1-c1cccs1,-3,4,-3,60*,15,17,i
Nc1cc(=O)[nH]c(=O)n1-c1cccc(F)c1,0,3,-3,14,0,-10,.
O=C(O)Cc1ccc(NC(=O)COc2ccc3ccccc3c2)cc1,.,-1,.,.,.,2,.
COc1cc(Nc2ncnc(N)n2)cc(OC)c1,2,1,-6,62*,0,-1,+
COCc1[nH][nH]c(=O)c1C=Nc1ccc(Oc2ccccc2)cc1,-2,-2,-5,91*,1,4,+
N/C(=N\N=C\c1ccnc2ccccc12)SC1CC(=O)N(c2ccc(Br)cc2)C1=O (stereo unspecified),-7,-4,-4,66*,-5,0,+
COc1ccc(C(C(=O)NCC2CCCO2)N(Cc2cccs2)C(=O)c2snc(C(N)=O)c2N)cc1 (stereo unspecified),.,-6,.,.,.,3,.
